The values below come from ChEMBL document CHEMBL4339193, “Phenotypic Screening-Based Identification of 3,4-Disubstituted Piperidine Derivatives as Macrophage M2 Polarization Modulators: An Opportunity for Treating Multiple Sclerosis” (J Med Chem, 2019).

The subject of series [1] is Mus musculus. Briefly: Antiinflammatory activity in C57BL/6J mouse model of MOG (35 to 55 residues)/pertussis toxin/complete Freund's adjuvant-induced experimental allergic encephalomyelitis assessed as effect on dendritic cell population in spleen by measuring change in CD11c level at 200 mg/kg, ig administered daily starting from 7 days post-immunization measured after 13 to 19 days post-immunization by flow cytometry analysis. The class given is functional, organism-based. A digest of the protocol: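 MOG35-55/CFA EAE mice were dosed daily in saline from day 7 and sampled between days 13 and 19. Spleens and dLNs were mechanically dissociated to single cells. CNS cells came from collagenase IV digestion and a 70%/30% Percoll gradient. Cells were surface-stained with fluorochrome antibodies, including CD4, CD11b, CD11c and MHC-II, and analysed by flow cytometry.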
A general note: In flow cytometry, cells or beads pass a laser one at a time.

Series [2] in a line: Tmax in Sprague-Dawley rat at 50 mg/kg, po administered as single dose via gavage by LC/MS analysis. The class given is ADME, organism-based. The following applies: in vivo. The gist of the method: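 Single dose given to rats. Venous blood (100 µL) drawn at 0, 0.5, 1, 2, 4, 8 and 12 h. Plasma separated by centrifugation and stored at -20 °C, then compound measured by LC/MS. Cmax, Tmax, t1/2 and AUC derived from the concentration-time data.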

The nature of series [3]: Ratio of AUC (0 to t) to AUC (0 to infinity) in Sprague-Dawley rat at 50 mg/kg, po administered as single dose via gavage. The class given is ADME, organism-based. As to conditions: in vivo.
The subject of series [4] is Mus musculus. Nature of the series: Antiinflammatory activity in C57BL/6J mouse model of MOG (35 to 55 residues)/pertussis toxin/complete Freund's adjuvant-induced experimental allergic encephalomyelitis assessed as reduction in infiltration in spinal cord at 200 mg/kg, ig administered daily starting from 7 days post-immunization measured after 14 days post-immunization by H and E staining based microscopic analysis. It is filed as functional, organism-based. The gist of the method: (§1)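 EAE mice dosed daily in saline from day 7 were perfused with PBS and fixed in 4% PFA on day 14; spinal cords were taken. For LFB, frozen OCT sections sat 3 h in 0.1% Luxol Fast Blue at 56-60°C, were differentiated in 0.05% lithium carbonate for 10-12 s, cleared in 70% ethanol, dehydrated and mounted. For H&E, paraffin sections were stained to assess inflammation.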

Series [5] has as its system RAW264.7. Nature of the series: Modulation of M1 polarization in mouse RAW264.7 cells assessed as change in Mcp1 mRNA expression at 300 nM measured after 24 hrs by qRT-PCR analysis relative to control. As to conditions: RAW264.7, 24 h, read-out: FC. It is filed as functional, cell-based. A digest of the protocol:
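RAW264.7 cells (DMEM, 10% FBS) exposed 24 h to 300 nM compound alone; LPS 50 ng/ml as positive control. Mcp1 mRNA by qRT-PCR; fold change = dosed group level / control group level.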
A general note: Quantitative PCR measures a nucleic acid by following its amplification.

Series [6] in a line: Toxicity in ICR mouse assessed as adverse effect at 400 mg/kg, ig administered daily for 14 days. It is filed as organism-based. As to conditions: in vivo, po, 336 h. The gist of the method:
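Repeated-dose study in healthy mice over 14 days. Read-outs were body weight change, serum parameters, and organ-to-body and organ-to-brain weight ratios.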

The test system of series [7] is RAW264.7. Briefly: Inhibition of M1 polarization in mouse RAW264.7 cells assessed as down regulation of IL6 mRNA expression at 300 nM measured after 24 hrs by qRT-PCR analysis. The class given is functional, cell-based.
Series [8] can be described thus: Half life in Sprague-Dawley rat at 10 mg/kg, iv administered as single dose by LC/MS analysis. The class given is ADME, organism-based. As to conditions: in vivo. The gist of the method: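 Single dose in rats; venous blood (100 µL) drawn at 0, 0.5, 1, 2, 4, 8 and 12 h, plasma separated by centrifugation and held at -20 °C. Compound measured by LC/MS; Cmax, Tmax, t1/2 and AUC derived from the concentration–time data.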

In series [9] the test system is Mus musculus. Nature of the series: Antiinflammatory activity in C57BL/6J mouse model of MOG (35 to 55 residues)/pertussis toxin/complete Freund's adjuvant-induced experimental allergic encephalomyelitis assessed as reduction in development of clinical symptoms at 200 mg/kg, ig administered daily starting from 7 days post-immunization up to 26 days. It is filed as functional, organism-based. The gist of the method: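 MOG35-55/CFA EAE mice received daily saline vehicle, 100 or 200 mg/kg drug, or dexamethasone 10 mg/kg from day 7 post-immunisation. Clinical signs were scored on a 0-5 scale (e.g. 3 = complete bilateral hind limb paralysis, 5 = death). Mean scores used n=5.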

For series [10], the system named is BMDM. Briefly: Modulation of M2 polarization in C57BL/6J mouse BMDM cells assessed as up regulation of YM1 expression at 300 nM measured after 4 to 24 hrs by Western blot analysis. It is filed as functional, cell-based. The gist of the method:
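BMDMs lysed in pH 7.6 buffer with 1% Triton X-100, phosphatase inhibitor and 1 mM PMSF. Proteins separated by SDS-PAGE, blotted to PVDF and probed with anti-Arg-1, anti-Ym1 or anti-TNF-α, then ECL detection; GAPDH as loading control.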
On the technique in general: Immunoblotting shows a protein as a band on a membrane.

Series [11] has as its system RAW264.7. Briefly: Inhibition of M1 polarization in mouse RAW264.7 cells assessed as down regulation of CD80 mRNA expression at 300 nM measured after 24 hrs by qRT-PCR analysis. It is filed as functional, cell-based.
In series [12] the test system is BMDM. Briefly: Inhibition of LPS-induced M1 polarization in C57BL/6J mouse BMDM cells assessed as down regulation of CD86 expression at 300 nM measured after 24 hrs by FACS analysis. The class given is functional, cell-based. A digest of the protocol: (§2)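 BMDMs pretreated with 50 ng/ml LPS for 24 h, then given compound (300 nM, or a range of concentrations) for 24 h. Stained for F4/80 and CD86; % CD86+F4/80+ cells read by flow cytometry. Mean ± SEM, at least three independent experiments.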

Series [13] relates to BMDM. Briefly: Modulation of M2 polarization in C57BL/6J mouse BMDM cells assessed as up regulation of Mrc1 mRNA expression at 300 nM measured after 24 hrs by qRT-PCR analysis. It is filed as functional, cell-based. A digest of the protocol:
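BMDMs treated 24 h with 300 nM compound at 37 °C, 5% CO2. Trizol RNA extraction, then qRT-PCR for Arg1, Mrc1 and Fizz1 mRNA. Mean ± SEM.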

Series [14] concerns RAW264.7. Nature of the series: Modulation of M2 polarization in mouse RAW264.7 cells assessed as up regulation of MRC1 mRNA expression at 300 nM measured after 24 hrs by qRT-PCR analysis. The class given is functional, cell-based.
For series [15], the system named is RAW264.7. Nature of the series: Modulation of M2 polarization in mouse RAW264.7 cells assessed as up regulation of CCR7 mRNA expression at 300 nM measured after 24 hrs by qRT-PCR analysis. It is filed as functional, cell-based.
Series [16] deals with BMDM. Nature of the series: Inhibition of LPS-induced M1 polarization in C57BL/6J mouse BMDM cells assessed as down regulation of CD86 expression measured after 24 hrs by FACS analysis. The class given is functional, cell-based. A digest of the protocol: as §2
In series [17] the test system is BMDM. Nature of the series: Inhibition of LPS-induced M1 polarization in C57BL/6J mouse BMDM cells assessed as down regulation of Mcp1 mRNA expression at 300 nM measured after 24 hrs by qRT-PCR analysis. It is filed as functional, cell-based. The gist of the method: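 BMDMs pre-incubated 24 h with 50 ng/ml LPS to induce M1, then treated 24 h with 300 nM compound. Total RNA extracted with Trizol; Mcp1, Inos and Cd86 mRNA measured by qRT-PCR. Mean ± SEM.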

Series [18] has as its system Mus musculus. Briefly: Antiinflammatory activity in C57BL/6J mouse model of MOG (35 to 55 residues)/pertussis toxin/complete Freund's adjuvant-induced experimental allergic encephalomyelitis assessed as reduction in demyelination in spinal cord at 200 mg/kg, ig administered daily starting from 7 days post-immunization measured after 14 days post-immunization by LFB staining based microscopic analysis. It is filed as functional, organism-based. The gist of the method: as §1

Activity calls are given as the source filed them. No cut-off for these calls is given here.

For `Cl.Cn1ncc(Cl)c1-c1ccc(C(=O)N[C@@H]2CNCC[C@H]2c2cccc(F)c2)cc1`, the outcome in the series with Mus musculus [1] was inactive. Also, the Tmax in series [2] worked out at 3.25 h. Besides, the “Ratio AUC” value in series [3] turned out to be 98.425%. Also, the result in the series with Mus musculus [4], in the series with Mus musculus [9], with BMDM [10], in the series with BMDM [13], in the series with RAW264.7 [14] and with RAW264.7 [15] was Active. Besides, the outcome with Mus musculus [18] was Active. In addition, in the series with RAW264.7 [5], the fold induction at 0.3 µM worked out at 1.47. For the same molecule, the Activity entry in series [6] is reported as “Non-Toxic”. The inhibition entry in the series on RAW264.7 [7], with RAW264.7 [11], with BMDM [12] and in the series with BMDM [17] was “Active” in each case. The molecule further had a half-life in series [8] of 6.3 h. Besides, the inhibition entry in the series with BMDM [16] is “Dose-dependent effect”.

The Tmax is the time from dosing to the highest level. Usually half-life stands for how long it takes for the measured level to halve.
